Results on one compound are retold here after paper PMC5741288 (Pain Reports, 2016).

For the test, the system named is dermal blood flow (flare). Put plainly: Topical capsaicin alone, flare response in anesthetized rats. Type of test: in vivo, Sprague Dawley rats. An outline of the steps:
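Isoflurane-anaesthetised rats had clipped lower abdominal skin and an O-ring placed by a preliminary Doppler image. Capsaicin (0.1–3 mg) or vehicle (30% ethanol, Tween, sterile water) was pipetted into the ring. Dermal blood flow was scanned by laser Doppler imager every 15 min for 120 min. Change from baseline flux was computed every 15 min.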

As to `COc1cc(CNC(=O)CCCC/C=C/C(C)C)ccc1O` [Capsaicin], the Flare response entry by setting is: (0.1 mg topical) “did not produce any increase in flare”; (0.3 mg topical, peaked 30 minutes after application) “transient increase in flare”; (1 mg topical, larger concentrations did not increase flare further) “greatest amount of flare”.
